Experimental data: ChEMBL document CHEMBL3580647, “Discovery of potent indenoisoquinoline topoisomerase I poisons lacking the 3-nitro toxicophore” (J Med Chem, 2015)
Active and inactive are the calls of the source. The calls are words filed in the database; no cut-off is given here.

Legend:
[1] = Growth inhibition of human SF539 cells by five-dose growth inhibition assay; assay type: functional; conditions: SF-539
HOP-62 = experiment: Growth inhibition of human HOP62 cells by five-dose growth inhibition assay; assay type: functional
HCT-116 = experiment: Growth inhibition of human HCT116 cells by five-dose growth inhibition assay; assay type: functional
[2] = target: T1, DNA topoisomerase 1 (Homo sapiens) (UniProt P11387); experiment: Inhibition of recombinant topoisomerase 1 (unknown origin) assessed as DNA cleavage using 3'-[32P]-labeled 117-bp DNA oligonucleotide at 1 uM by PAGE assay; set-up: Activity: scale not given: the % may be the effect or the level left
T1 sequence (whole entry): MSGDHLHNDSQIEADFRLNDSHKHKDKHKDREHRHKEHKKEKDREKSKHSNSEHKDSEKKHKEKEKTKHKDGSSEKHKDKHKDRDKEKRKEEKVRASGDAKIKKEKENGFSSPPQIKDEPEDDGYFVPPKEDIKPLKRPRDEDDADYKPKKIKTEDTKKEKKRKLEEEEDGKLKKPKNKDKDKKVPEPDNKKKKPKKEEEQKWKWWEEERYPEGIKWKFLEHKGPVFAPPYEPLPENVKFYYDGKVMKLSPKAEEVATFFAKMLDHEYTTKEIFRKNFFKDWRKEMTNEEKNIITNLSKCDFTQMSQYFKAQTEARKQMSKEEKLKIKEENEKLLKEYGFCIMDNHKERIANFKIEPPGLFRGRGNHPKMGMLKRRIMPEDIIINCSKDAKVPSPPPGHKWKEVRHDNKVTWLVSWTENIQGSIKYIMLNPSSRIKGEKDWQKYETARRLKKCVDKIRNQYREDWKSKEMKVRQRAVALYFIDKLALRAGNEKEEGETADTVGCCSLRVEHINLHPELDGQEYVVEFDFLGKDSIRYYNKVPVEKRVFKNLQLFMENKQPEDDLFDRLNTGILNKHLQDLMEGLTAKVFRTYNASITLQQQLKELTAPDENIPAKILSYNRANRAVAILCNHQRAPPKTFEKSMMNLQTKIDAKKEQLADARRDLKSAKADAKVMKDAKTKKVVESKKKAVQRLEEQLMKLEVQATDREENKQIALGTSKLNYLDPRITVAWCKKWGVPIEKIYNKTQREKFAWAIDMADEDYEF
Procedure, shortened: (§1)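 Approx. 2 nM 3′-[³²P]-labeled double-stranded DNA incubated with recombinant Top1 and compound at 0.1, 1, 10 or 100 μM for 20 min at 25 °C. Stopped with 0.5% SDS and run on a denaturing gel. […] Run twice.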

DU-145 = experiment: Growth inhibition of human DU145 cells by five-dose growth inhibition assay; assay type: functional
OVCAR-3 = experiment: Growth inhibition of human OVCAR3 cells by five-dose growth inhibition assay; assay type: functional
MCF7 = experiment: Growth inhibition of human MCF7 cells by five-dose growth inhibition assay; assay type: functional
[3] = (§2) Growth inhibition of human NCI60 cells assessed as cell growth at 10 uM; assay type: functional; conditions: read-out: Activity
Procedure, shortened: (§3)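 NCI-60 single-dose screen at 10 μM across ~60 human cancer cell lines. Reported as growth percent relative to vehicle-treated control, averaged over all lines tested as a mean growth percent.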

SN12C = experiment: Growth inhibition of human SN12C cells by five-dose growth inhibition assay; assay type: functional
UACC-62 = experiment: Growth inhibition of human UACC62 cells by five-dose growth inhibition assay; assay type: functional
[4] = target: T1, DNA topoisomerase 1 (Homo sapiens); experiment: Inhibition of recombinant topoisomerase 1 (unknown origin) assessed as DNA cleavage using 3'-[32P]-labeled 117-bp DNA oligonucleotide at 0.1 uM by PAGE assay; procedure, shortened: as §1
[5] = target: T1, DNA topoisomerase 1 (Homo sapiens); experiment: Inhibition of recombinant topoisomerase 1 (unknown origin) assessed as DNA cleavage using 3'-[32P]-labeled 117-bp DNA oligonucleotide at 10 uM by PAGE assay; procedure, shortened: as §1
[6] = target: T1, DNA topoisomerase 1 (Homo sapiens); experiment: Inhibition of recombinant topoisomerase 1 (unknown origin) assessed as DNA cleavage using 3'-[32P]-labeled 117-bp DNA oligonucleotide at 100 uM by PAGE assay; procedure, shortened: as §1
NCI60 = experiment: as §2; assay type: functional; procedure, shortened: as §3

## O=C1c2ccccc2-c2c1c1ccc(I)cc1c(=O)n2CCCn1ccnc1
[1]
  GI50: 0.55 µM
HOP-62
  GI50: 0.437 µM
HCT-116
  GI50: 0.2 µM
[2]
  Activity: 50%
DU-145
  GI50: 0.603 µM
OVCAR-3
  GI50: 3.89 µM
MCF7
  GI50: 0.074 µM
[3]
  growth at 10 µM: 43.5%
SN12C
  GI50: 0.708 µM
UACC-62
  GI50: 2.29 µM

## N#Cc1ccc2c3c(n(CCCn4ccnc4)c(=O)c2c1)-c1ccccc1C3=O
[1]
  GI50: 0.501 µM
HOP-62
  GI50: 0.537 µM
HCT-116
  GI50: 0.112 µM
[2]
  Activity: 50%
DU-145
  GI50: 0.562 µM
OVCAR-3
  GI50: 4.68 µM
MCF7
  GI50: 0.033 µM
[3]
  growth at 10 µM: 41.1%
SN12C
  GI50: 0.575 µM
UACC-62
  GI50: 0.407 µM

## O=C1c2ccccc2-c2c1c1cc(C(F)(F)F)ccc1c(=O)n2C[C@H](O)CO
[2]
  Activity: 20%
[3]
  growth at 10 µM: 82.7%

## O=C1c2ccccc2-c2c1c1ccc(F)cc1c(=O)n2CCCN1CCOCC1
[4]
  inhibition: Active
[1]
  GI50: 2.95 µM
HOP-62
  GI50: 2.09 µM
HCT-116
  GI50: 1.29 µM
[2]
  Activity: 75%
  inhibition: Active
OVCAR-3
  GI50: 4.27 µM
MCF7
  GI50: 0.347 µM
[3]
  growth at 10 µM: 30.3%
[5]
  inhibition: Active
[6]
  inhibition: Active
SN12C
  GI50: 2.34 µM
UACC-62
  GI50: 1.38 µM

## O=C1c2ccccc2-c2c1c1ccc([N+](=O)[O-])cc1c(=O)n2CCCn1ccnc1
[2]
  Activity: 100%
MCF7
  GI50: 2.17 µM

## O=C1c2ccccc2-c2c1c1ccc(F)cc1c(=O)n2CCCn1ccnc1
[4]
  inhibition: Active
[1]
  GI50: 0.417 µM
HOP-62
  GI50: 0.49 µM
HCT-116
  GI50: 0.309 µM
[2]
  Activity: 75%
  inhibition: Active
DU-145
  GI50: 0.575 µM
OVCAR-3
  GI50: 1.29 µM
MCF7
  GI50: 0.135 µM
[3]
  growth at 10 µM: -8.15%
[5]
  inhibition: Active
[6]
  inhibition: Active
SN12C
  GI50: 0.437 µM
UACC-62
  GI50: 0.245 µM

## O=C1c2ccccc2-c2c1c1ccc(C(F)(F)F)cc1c(=O)n2C[C@H](O)CO
[2]
  Activity: 20%
[3]
  growth at 10 µM: 52.2%

## O=C1c2ccccc2-c2c1c1ccc(Cl)cc1c(=O)n2CCCN1CCOCC1
[4]
  inhibition: Active
[1]
  GI50: 2.4 µM
HOP-62
  GI50: 2.14 µM
HCT-116
  GI50: 1.62 µM
[2]
  Activity: 50%
  inhibition: Active
DU-145
  GI50: 4.07 µM
OVCAR-3
  GI50: 6.03 µM
MCF7
  GI50: 0.372 µM
[3]
  growth at 10 µM: 44.7%
[5]
  inhibition: Active
[6]
  inhibition: Active
SN12C
  GI50: 5.01 µM
UACC-62
  GI50: 3.31 µM

## N#Cc1ccc2c3c(n(C[C@H](O)CO)c(=O)c2c1)-c1ccccc1C3=O
[2]
  Activity: 20%
[3]
  growth at 10 µM: 42.6%

## O=C1c2ccccc2-c2c1c1cc(C(F)(F)F)ccc1c(=O)n2CCCn1ccnc1
[2]
  Activity: 20%
[3]
  growth at 10 µM: 49.3%

## O=C1c2ccccc2-c2c1c1ccncc1c(=O)n2CCCN1CCOCC1
[2]
  Activity: 50%
NCI60
  Activity: inactive

## O=C1c2ccccc2-c2c1c1ccc(Br)cc1c(=O)n2CCCN1CCOCC1
[2]
  Activity: 75%
[3]
  growth at 10 µM: 84%

## COC(=O)c1ccc2c3c(n(C[C@H](O)CO)c(=O)c2c1)-c1ccccc1C3=O
[2]
  Activity: 20%
NCI60
  Activity: inactive

## O=C1c2ccccc2-c2c1c1ccc(Br)cc1c(=O)n2C[C@H](O)CO
[2]
  Activity: 50%
[3]
  growth at 10 µM: 46.8%

## CSc1ccc2c3c(n(CCCn4ccnc4)c(=O)c2c1)-c1ccccc1C3=O
[2]
  Activity: 20%
[3]
  growth at 10 µM: 42.6%

## O=C1c2ccccc2-c2c1c1ccc(Br)cc1c(=O)n2CCCn1ccnc1
[1]
  GI50: 0.676 µM
HOP-62
  GI50: 0.513 µM
HCT-116
  GI50: 0.251 µM
[2]
  Activity: 50%
DU-145
  GI50: 0.676 µM
OVCAR-3
  GI50: 3.31 µM
MCF7
  GI50: 0.191 µM
[3]
  growth at 10 µM: 27.3%
SN12C
  GI50: 0.468 µM
UACC-62
  GI50: 0.427 µM
